Key:
ERK5 [1] = target: T1, ERK5 (Homo sapiens, UniProt Q13164); test: KdELECT biochemical binding assay
Outline: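 Binding constants to ERK5 were determined in an outsourced KdELECT kinase binding assay from an 11-point dose–response curve.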

panel of 468 kinases = test: scanMAX KINOMEscan selectivity panel; assay type: binding; settings: 1 μM
ERK5 [2] = target: T1, ERK5; test: ERK5 degradation in MOLT4 cells; assay type: cell-based; settings: 5 hours, 5 μM or greater
BRD4 = BRD4 (Homo sapiens, UniProt O60885); test: BRD4 immunoblot in MOLT4 cells; assay type: cell-based; settings: 5 hours
Outline: (§1)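 MOLT4 cells (RPMI, 10% heat-inactivated FBS, pen-strep, 37 °C, 5% CO2) were exposed to test compound at a range of concentrations for 5 h. Lysis was in M-PER with protease and phosphatase inhibitors, and lysates were BCA-normalised. Samples were run on 4–12% Bis-Tris gels and blotted to nitrocellulose. ERK5, BRD4, AURKA and actin antibodies were applied overnight at 4 °C. Detection was by IRDye secondaries. Blots are representative of 2–3 biological replicates.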

AURKA = target: T2, AURKA (Homo sapiens, UniProt O14965); test: AURKA immunoblot in MOLT4 cells; assay type: cell-based; settings: 5 hours
T2 sequence (O14965 1-403): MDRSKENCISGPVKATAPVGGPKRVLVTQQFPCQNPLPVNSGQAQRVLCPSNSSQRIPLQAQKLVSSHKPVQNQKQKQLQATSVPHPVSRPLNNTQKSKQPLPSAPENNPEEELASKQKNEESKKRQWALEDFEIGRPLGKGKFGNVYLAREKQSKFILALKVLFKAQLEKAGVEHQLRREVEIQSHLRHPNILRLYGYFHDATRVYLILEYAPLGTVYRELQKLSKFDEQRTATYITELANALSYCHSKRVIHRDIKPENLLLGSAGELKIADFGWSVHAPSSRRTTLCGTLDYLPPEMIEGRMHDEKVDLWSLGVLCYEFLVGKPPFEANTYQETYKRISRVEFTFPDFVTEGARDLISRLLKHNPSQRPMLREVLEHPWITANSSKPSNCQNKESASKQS
Outline: as §1

MOLT4 cells = test: global quantitative TMT MS proteomics in MOLT4 cells; assay type: cell-based, Human; settings: MOLT4, 100 nM, 5 hours, ~7,700 proteins quantified
Outline: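 MOLT4 cells were treated for 5 h with test compound (250 nM, or 100 nM for one degrader) or DMSO (biological triplicate), then harvested by centrifugation. TMT-labelled tryptic peptides were analysed by LC-MS3 on an Orbitrap Fusion Lumos using a 190 min 6–27% acetonitrile gradient. Spectra were searched against Swissprot human. Proteins with ≥2 unique peptides were kept, and abundance relative to DMSO was computed by limma.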

BT-474 cells = test: CellTiter-Glo proliferation assay, BT-474; assay type: cell-based, Human; settings: Homo sapiens, BT-474, 72 h, read-out: anti-proliferative EC50
SNU-449 cells = test: CellTiter-Glo proliferation assay, SNU-449; assay type: cell-based, Human; settings: Homo sapiens, SNU-449, 72 h, read-out: anti-proliferative EC50
MM.1S cells = test: CellTiter-Glo proliferation assay, MM.1S basal; assay type: cell-based; settings: Homo sapiens, MM1.S, 72 h, read-out: anti-proliferative EC50
Outline: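 MM.1S cells, unstimulated, were grown in RPMI with 10% heat-inactivated FBS. They were plated at 500–1000 cells/well and exposed to test compound across a concentration series for 72 h. Viability was read by CellTiter-Glo luminescence. EC50 came from nonlinear regression curve fitting.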

[3] = test system: IL-6 stimulated MM.1S cells; test: IL-6-induced MM.1S proliferation; assay type: cell-based, Human; settings: 500 nM and 1 μM, 5 nM IL-6, 3d
Outline: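 MM.1S cells at 10,000 cells/well were pre-treated for 5 h with test compound at 500 nM or 1 μM. Recombinant human IL-6 (5 nM) was then added. After 72 h, proliferation was read by CellTiter-Glo. Data are mean with standard deviation of three biological replicates.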

panel of 750 cell lines = test: PRISM platform anti-proliferative screen; assay type: cell-based; settings: read-out: IC50 values in PRISM screen
ERK5 [4] = target: T1, ERK5; test: ERK5 degradation in HUVECs; assay type: cell-based
Outline: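 HUVECs (pooled primary, in vascular cell basal medium with VEGF growth kit and pen-strep, 37 °C, 5% CO2) were treated with test compound for 5 or 24 h. Lysates were BCA-normalised and separated on 4–12% Bis-Tris gels, then transferred to nitrocellulose. ERK5 and actin were probed overnight at 4 °C with IRDye secondary detection. Blots are representative of 2 biological replicates.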

IL-6 secretion = test: IL-6 ELISA, LPS-stimulated HUVECs; assay type: cell-based, Human; settings: LPS 10 μg/mL 6 hours
Outline: (§2)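 HUVECs were seeded at 30,000–60,000 cells/well and pre-treated with test compound for 5 or 24 h. They were then stimulated with E. coli O111:B4 LPS at 10 μg/mL for 6 h. Secreted IL-6 or IL-8 in the supernatant was quantified by sandwich ELISA kits per the manufacturer. Statistics used two-way ANOVA with Bonferroni correction.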

IL-8 secretion = test: IL-8 ELISA, LPS-stimulated HUVECs; assay type: cell-based, Human; settings: LPS 10 μg/mL 6 hours
Outline: as §2

T1 sequence (Q13164 whole entry): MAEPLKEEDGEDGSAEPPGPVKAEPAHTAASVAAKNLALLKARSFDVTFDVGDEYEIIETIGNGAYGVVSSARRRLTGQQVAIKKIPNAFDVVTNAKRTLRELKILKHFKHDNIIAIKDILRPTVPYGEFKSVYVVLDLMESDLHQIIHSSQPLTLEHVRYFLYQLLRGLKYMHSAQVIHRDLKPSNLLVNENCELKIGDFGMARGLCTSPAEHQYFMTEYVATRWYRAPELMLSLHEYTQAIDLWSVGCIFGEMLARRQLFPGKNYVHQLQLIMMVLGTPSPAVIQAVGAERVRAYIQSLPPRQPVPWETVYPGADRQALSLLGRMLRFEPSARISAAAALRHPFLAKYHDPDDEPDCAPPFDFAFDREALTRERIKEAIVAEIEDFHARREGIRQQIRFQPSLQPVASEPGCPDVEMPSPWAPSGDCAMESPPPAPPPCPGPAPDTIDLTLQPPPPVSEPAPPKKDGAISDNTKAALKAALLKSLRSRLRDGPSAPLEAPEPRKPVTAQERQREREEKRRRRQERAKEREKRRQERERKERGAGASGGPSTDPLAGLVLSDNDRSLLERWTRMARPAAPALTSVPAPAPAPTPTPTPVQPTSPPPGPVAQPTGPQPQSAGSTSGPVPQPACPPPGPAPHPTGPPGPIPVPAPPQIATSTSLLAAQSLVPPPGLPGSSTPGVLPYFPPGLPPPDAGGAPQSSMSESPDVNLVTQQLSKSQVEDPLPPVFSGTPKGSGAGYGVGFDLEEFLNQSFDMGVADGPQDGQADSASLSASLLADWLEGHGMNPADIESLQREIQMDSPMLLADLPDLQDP

Kd (ERK5 [1]): 12 nM | ERK5 degradation at high concentration (hook effect) (ERK5 [2]): diminished ERK5 degradation | BRD4 protein levels (BRD4): did not destabilize | AURKA protein levels (AURKA): did not destabilize | EC50 (BT-474 cells): > 20 µM | EC50 (SNU-449 cells): > 20 µM | EC50 (MM.1S cells): 6 µM | ERK5 protein level (ERK5 [4]; 1 μM, 5-hour treatment): potent downregulation of ERK5 | ERK5 degradation (ERK5 [4]; 24 hours): maintained for 24 hours
SMILES: Cc1ncsc1-c1ccc([C@H](C)NC(=O)[C@@H]2C[C@@H](O)CN2C(=O)[C@@H](NC(=O)CCCCCN2CCN(c3ccc4c(C5CCN(C(=O)c6ccc(OC(F)(F)F)cc6N)CC5)ncnc4c3)CC2)C(C)(C)C)cc1 [INY-06-061, (2S,4R)-1-((S)-2-(6-(4-(4-(1-(2-amino-4-(trifluoromethoxy)benzoyl)piperidin-4-yl)quinazolin-7-yl)piperazin-1-yl)hexanamido)-3,3-dimethylbutanoyl)-4-hydroxy-N-((S)-1-(4-(4-methylthiazol-5-yl)phenyl)ethyl)pyrrolidine-2-carboxamide]
potential off-target kinases (panel of 468 kinases): weak inhibition of potential off-targets (AXL, CDK19, SgK110, CDKL2, and AURKC) | biochemical selectivity profile across the kinome (panel of 468 kinases; 468 kinases): high selectivity for ERK5 | proteins significantly downregulated, proteomics (MOLT4 cells): ERK5 (MAPK7) was the only protein whose abundance was significantly downregulated | effect on IL-6-induced proliferation [3]: no effect | IC50 (panel of 750 cell lines): > 1000 nM | IL-6 secretion upon LPS stimulation (IL-6 secretion; 5-hour pre-treatment): did not significantly suppress | IL-6 secretion upon LPS stimulation (IL-6 secretion; 24-hour pre-treatment): no effect | IL-8 secretion upon LPS stimulation (IL-8 secretion; 5-hour pre-treatment): did not significantly suppress | IL-8 secretion upon LPS stimulation (IL-8 secretion; 24-hour pre-treatment): no effect
